The source of these data is PubChem BioAssay.

Calls of active or inactive are those of the source.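 Rule for the calls, unless noted: active = viability at or below 30% in both replicate assays; inconclusive = viability at or below 30% in just one of the two assays; inactive = the rest.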

Test [1] can be described thus: HUVEC growth inhibition – cell-based, human, primary screen (AID 575).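 Note: 100% = median of untreated cell wells with 0.1% DMSO on each plate.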 The conditions noted are these: HUVEC proliferation, CellTiter-Glo luminescence, 72 h; at 10 µM; stronger effect = lower value. A digest of the protocol: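 material = primary HUVEC, no more than 12 passages | input = 1250 cells per well | controls = vehicle and MePR control wells | measured by = CTG luminescence | times = 72 h compound incubation | format = collagen-coated 384-well format | read-out = % viability vs DMSO wells | doses = single 10 µM dose, 0.1% DMSO, from 5x medium stock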

Test [2] in a line: H69AR cell proliferation blockers – human, duplicate replicates, primary screen (AID 580;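 active = viability at or under a set limit in both replicates, limit being median viability minus 3 SD, cut at about 48% in these data, passing the limit was not always enough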;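 note: 100% = mean luminescence of untreated wells and 0% = no signal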). To be noted: H69AR lung tumor cells viability, ATP luminescence, 72 h; at 10 µM; stronger effect = lower value.
Test [3] is described as follows: MRP1 drug-resistance reversers in H69AR cells – cell-based, doxorubicin co-treatment, pilot screen (AID 601;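 active = viability loss from added drug above about 55%, and viability with drug at most 40%, in both replicates, limit read from the data, passing the limit was not always enough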). The conditions noted are these: CellTiter-Glo, 72 h, at 10 µM; for differential viability (reversal): stronger effect = higher value.
Test [4] is described as follows: yeast transport mutant growth inhibition pilot in 384-well plates, post-Golgi transport modulator project (AID 636; in the data active = inhibition above about 31%). To be noted: absorbance 615 nm, about 18 h, stronger effect = higher value.
A short description of test [5]: growth suppression of yeast trafficking mutant, preliminary HTS, modulators of trafficking downstream of Golgi apparatus project, 1536-format plate, OD 615 nm (AID 637; in the data active = inhibition above about 30%). The conditions noted are these: yeast transport mutant growth, absorbance 615 nm, 18 h; stronger effect = higher value.
Where [6] appears, read: H69AR cells + 2 uM doxorubicin, measured here: viability with 2 uM doxorubicin, stronger effect = lower value.
The mark [7] stands for this setting: H69AR cells, compound alone cytotoxicity.

`CN1CCCc2cc(C#N)c(=O)[nH]c21`: the viability in test [1] was 99.7% (inactive); in test [2], 107% (inactive); in test [3] (setting [6]), 99.3%; in test [3] (setting [7]), 107%. For the same compound, in test [3] (H69AR cells + 2 uM doxorubicin), the differential viability (reversal) is 8.18% (inactive). Further, the inhibition was -5.71% (inactive) in test [4] and -2.38% (inactive) in test [5].
`NC(=O)c1cc(-c2ccccc2)nc(Oc2ccccc2)n1`: the viability in test [1] was 108% (inactive); in test [2], 98.7% (inactive); in test [3] (setting [6]), 95%; in test [3] (setting [7]), 98.7%. For the same compound, the differential viability (reversal) in test [3] (H69AR cells + 2 uM doxorubicin) is 3.71% (inactive). Further, the inhibition is -8% (inactive) in test [4] and -0.63% (inactive) in test [5].
As for `CCn1nccc1C(=O)Nc1nccs1`, the viability was 104% (inactive) in test [1], 93.7% (inactive) in test [2], 83.7% in test [3] (setting [6]) and 93.7% in test [3] (setting [7]). The differential viability (reversal) in test [3] (H69AR cells + 2 uM doxorubicin) was 10% (inactive). The inhibition is -4.34% (inactive) in test [4] and 3.65% (inactive) in test [5].
Consider `Cc1ccc(SC(C)c2nc(-c3ccccc3)no2)cc1` (stereo not given), for which the viability in test [1] was 114% (inactive); in test [2] it was 99.9% (inactive); in test [3] (setting [6]), 95.2%; in test [3] (setting [7]), 99.9%. Further, in test [3] (H69AR cells + 2 uM doxorubicin), the differential viability (reversal) was 4.68% (inactive). Further, the inhibition was -6.13% (inactive) in test [4] and -5.08% (inactive) in test [5].
Consider `CCN(CC)c1ccc2c(c1)C(=O)N(C)C2=O`, for which the viability is 71.6% (inactive) in test [1], 84.6% (inactive) in test [2], 82.4% in test [3] (setting [6]) and 84.6% in test [3] (setting [7]). The differential viability (reversal) in test [3] (H69AR cells + 2 uM doxorubicin) was 2.22% (inactive). For the same compound, the inhibition in test [4] is -0.66% (inactive); in test [5] it was 1.9% (inactive).
For the compound `CC(=O)CC(=O)Nc1ccccc1NC(C)=O`, the viability in test [1] is 105% (inactive); in test [2], 101% (inactive); in test [3] (setting [6]), 93.2%; in test [3] (setting [7]), 101%. Also, in test [3] (H69AR cells + 2 uM doxorubicin), the differential viability (reversal) is 8.12% (inactive). Besides, the results for the inhibition in test [4] and in test [5] were -2.86% (inactive) and 1.43% (inactive), respectively.
`COc1ccc2c(c1)c1c(n2C(C)=O)C(OC(C)=O)=NCC1`: the viability was 92.4% (inactive) in test [1], 87.4% (inactive) in test [2], 87.5% in test [3] (setting [6]) and 87.4% in test [3] (setting [7]). The differential viability (reversal) in test [3] (H69AR cells + 2 uM doxorubicin) was -0.05% (inactive). For the same compound, the inhibition was -5.39% (inactive) in test [4] and 5.71% (inactive) in test [5].
Consider `O=C1c2ccccc2NC(c2ccco2)N1O` (stereo not given), for which the viability in test [1] was 97.2% (inactive); in test [2] it was 96.5% (inactive); in test [3] (setting [6]), 87.3%; in test [3] (setting [7]) it was 96.5%. Also, in test [3] (H69AR cells + 2 uM doxorubicin), the differential viability (reversal) is 9.15% (inactive). Besides, the inhibition is -3.38% (inactive) in test [4] and 0.32% (inactive) in test [5].
Regarding `CC1=C(C#N)C(c2ccc3ncccc3c2)C(C#N)=C(C)N1`, the viability in test [1] is 86.2% (inactive); in test [2] it was 97% (inactive); in test [3] (setting [6]), 98.7%; in test [3] (setting [7]), 97%. Moreover, the differential viability (reversal) in test [3] (H69AR cells + 2 uM doxorubicin) was -1.7% (inactive). In addition, the inhibition was -4.74% (inactive) in test [4] and 0% (inactive) in test [5].
For `Cc1ccc(C(=O)CSc2nnc(CNc3ccc(C)cc3C)o2)cc1`, the viability in test [1] is 81.7% (inactive); in test [2], 81.2% (inactive); in test [3] (setting [6]) it was 80.4%; in test [3] (setting [7]), 81.2%. Besides, the differential viability (reversal) in test [3] (H69AR cells + 2 uM doxorubicin) was 0.795% (inactive). Besides, the inhibition in test [4] is -0.92% (inactive); in test [5], -10.5% (inactive).
With `O=C(c1ccccc1)N1CCN(Cc2ccccc2Br)CC1`, the viability in test [1] was 105% (inactive); in test [2] it was 92.3% (inactive); in test [3] (setting [6]) it was 89.4%; in test [3] (setting [7]) it was 92.3%. Moreover, the differential viability (reversal) in test [3] (H69AR cells + 2 uM doxorubicin) is 2.89% (inactive). Besides, the inhibition is -4.53% (inactive) in test [4] and -4.6% (inactive) in test [5].
`COc1ccc(N2CCN(C(=O)CN3C(=O)C4CC=CCC4C3=O)CC2)cc1` (stereo not given): the viability in test [1] is 99.7% (inactive); in test [2] it was 94.6% (inactive); in test [3] (setting [6]), 91.5%; in test [3] (setting [7]), 94.6%. Further, in test [3] (H69AR cells + 2 uM doxorubicin), the differential viability (reversal) was 3.03% (inactive). Further, the values for the inhibition in test [4] and in test [5] were 2.47% (inactive) and 14.8% (inactive), respectively.
Consider `Cc1cccc(-n2ncc(C#N)c2N)c1`, for which the viability in test [1] was 109% (inactive); in test [2], 104% (inactive); in test [3] (setting [6]) it was 100%; in test [3] (setting [7]) it was 104%. Besides, the differential viability (reversal) in test [3] (H69AR cells + 2 uM doxorubicin) was 3.67% (inactive). Also, the figures for the inhibition in test [4] and in test [5] were -2.76% (inactive) and -1.11% (inactive), respectively.
On to `Cn1c(SCC(=O)Nc2cccc3ccccc23)nc(O)cc1=O`, for which the viability in test [1] was 88.3% (inactive); in test [2], 89.7% (inactive); in test [3] (setting [6]), 95.4%; in test [3] (setting [7]) it was 89.7%. In test [3] (H69AR cells + 2 uM doxorubicin), the differential viability (reversal) was -5.66% (inactive). The inhibition in test [4] was -4.67% (inactive); in test [5], -0.79% (inactive).
Regarding `COc1cc(NC(=O)Cc2ccccc2OC)cc(OC)c1`, the viability was 96.9% (inactive) in test [1], 95.7% (inactive) in test [2], 92% in test [3] (setting [6]) and 95.7% in test [3] (setting [7]). Further, in test [3] (H69AR cells + 2 uM doxorubicin), the differential viability (reversal) was 3.67% (inactive). The inhibition in test [4] is 0.27% (inactive); in test [5], -6.67% (inactive).
On to `CN1/C(=C\C(=O)Nc2cccnc2)c2ccccc2CC1(C)C`, for which the viability is 99.3% (inactive) in test [1], 86.5% (inactive) in test [2], 90.6% in test [3] (setting [6]) and 86.5% in test [3] (setting [7]). The differential viability (reversal) in test [3] (H69AR cells + 2 uM doxorubicin) is -4.08% (inactive). In addition, the figures for the inhibition in test [4] and in test [5] were -4.4% (inactive) and -0.95% (inactive), respectively.
Regarding `O=C(c1ccncc1)N1CCN(C(=O)c2cccs2)CC1`, the viability was 103% (inactive) in test [1], 94.6% (inactive) in test [2], 89.1% in test [3] (setting [6]) and 94.6% in test [3] (setting [7]). In addition, the differential viability (reversal) in test [3] (H69AR cells + 2 uM doxorubicin) was 5.42% (inactive). Moreover, the inhibition in test [4] is -1.73% (inactive); in test [5], -2.38% (inactive).
`COc1ccc(NC(=O)COc2ccccc2)c(OC)c1`: the viability was 111% (inactive) in test [1], 104% (inactive) in test [2], 81% in test [3] (setting [6]) and 104% in test [3] (setting [7]). Moreover, the differential viability (reversal) in test [3] (H69AR cells + 2 uM doxorubicin) is 23.1% (inactive). The inhibition was -5.6% (inactive) in test [4] and 0.16% (inactive) in test [5].
As to `Cc1cc(NC(=O)c2ccc(Cl)cc2)no1`, the viability in test [1] was 96.1% (inactive); in test [2] it was 87.5% (inactive); in test [3] (setting [6]) it was 81.7%; in test [3] (setting [7]), 87.5%. Besides, in test [3] (H69AR cells + 2 uM doxorubicin), the differential viability (reversal) was 5.82% (inactive). The inhibition is 2.86% (inactive) in test [4] and 18.2% (inactive) in test [5].
Take `Cc1c(O)c(CN2CCCCC2)cc2c3c(c(=O)oc12)CCC3`: the viability in test [1] is 103% (inactive); in test [2] it was 82.2% (inactive); in test [3] (setting [6]) it was 82.8%; in test [3] (setting [7]) it was 82.2%. Further, the differential viability (reversal) in test [3] (H69AR cells + 2 uM doxorubicin) is -0.59% (inactive). The inhibition in test [4] is -6.84% (inactive); in test [5], 5.08% (inactive).
